Consider 10 molecules from ChEMBL document CHEMBL1132244, “Benzodiazepine receptor ligands. 4. Synthesis and pharmacological evaluation of 3-heteroaryl-8-chloropyrazolo[5,1-c][1,2,4] benzotriazine 5-oxides” (J Med Chem, 1999).

The test system of data set [1] is Mus musculus. Nature of the data set: Antianxiety activity was measured based on light/dark box thus calculated no of crosses of mice at 100 mg/kg dose. It counts as functional. The essentials: (§1)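 Male Swiss-Webster mice, 22–26 g, dosed orally with drug or 1% CMC vehicle (10 mL/kg), placed 30 min later in the centre of the lit side of a two-compartment light/dark box (60-W bulb 400 mm above the white floor). Time in the lit side and number of crossings counted over 5 min. Student's t-test.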

The test system of data set [2] is Mus musculus. Nature of the data set: (§2) Anticonvulsant activity against MES-induced hindlimb extension at 30 mg/kg dose. The format is functional.
In data set [3] the test system is Mus musculus. The experiment in a line: Antianxiety activity was measured based on light/dark box thus calculated % time in light of mice at 30 mg/kg dose. The format is functional. The procedure, abridged:
as §1

Data set [4] concerns the target T1, GABA-A receptor; anion channel (Bos taurus) (UniProt P10063+P08220+P20237+P08219+P10064+P22300). Nature of the data set: Percentage inhibition of [3H]Ro-151788 binding to GABA-A benzodiazepine receptor in bovine brain membrane at 10 uM. The format is cell membranes. The procedure, abridged: (§3)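 Washed bovine cerebral cortex membranes, with endogenous GABA removed by Triton X-100/37 °C washes, incubated with ~0.2 nM [3H]Ro15-1788 (Kd 0.60 nM) in 50 mM Tris-citrate pH 7.4 for 90 min at 0 °C, then filtered. Nonspecific binding defined with 10 μM diazepam. Screening at 10 μM; Ki from IC50 by Cheng–Prusoff; five determinations, mean ± SEM.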

Data set [5] deals with Mus musculus. The experiment in a line: Antianxiety activity was measured based on light/dark box thus calculated % time in light of mice at 100 mg/kg dose. It counts as functional. The essentials:
as §1

Data set [6] concerns Mus musculus. The experiment in a line: (§4) Anticonvulsant activity against MES-induced hindlimb extension at 100 mg/kg dose. It counts as functional.
For data set [7], the system named is Mus musculus. Nature of the data set: Anticonvulsant activity against PTZ induced atacks at 100 mg/kg dose. It counts as functional.
Data set [8] has as its system Mus musculus. Nature of the data set: Antianxiety activity was measured based on light/dark box thus calculated no of crosses of mice at 30 mg/kg dose. The format is functional. The essentials:
as §1

In data set [9] the target is T1, GABA-A receptor; anion channel (Bos taurus). Nature of the data set: The GABA ratio (GR) = IC50 compound + 10 uM GABA, performed in five independent experiments was calculated for the compound. It counts as protein-complex assay. The procedure, abridged: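 [3H]Ro15-1788 displacement from GABA-depleted bovine cortex membranes (0.2 nM ligand, 90 min, 0 °C, Tris-citrate pH 7.4). IC50 measured without and with 10 μM GABA and the ratio taken; five independent experiments.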

Data set [10] deals with Mus musculus. Nature of the data set: Muscle relaxant effect measured by rotarod test at 100 mg/Kg dose in mice. The format is functional. The essentials:
(§5)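 Motor coordination on the rota rod in male Swiss-Webster mice (22–26 g) after oral dosing in 1% CMC (10 mL/kg), tested 30 min post-dose. Student's t-test.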

In data set [11] the test system is Mus musculus. Described as §4. The format is organism-based. More on the design: dose 100 mg/kg. To be noted: in vivo. The procedure, abridged:
(§6)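 Male Swiss-Webster mice (22–26 g) received drug in 1% CMC (10 mL/kg) 30 min before maximal electroshock through transcorneal electrodes (40 mA, 50 Hz, 0.2 s). The end point was tonic hindlimb extension, and lethality was also noted. The incidence of non-convulsing mice was analysed by χ² test.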

The target in data set [12] is GABA-A receptor; anion channel. Nature of the data set: Displacement of [3H]Ro-151788 from GABA-A benzodiazepine receptor of bovine brain membranes. It counts as cell membranes, Bos taurus. The procedure, abridged: as §3
A general note: Loss of bound radioactivity is the signal in a displacement assay; it reports binding, not function.

For data set [13], the system named is Mus musculus. The data set is described as §2. It counts as ADME, organism-based. More on the design: dose 30 mg/kg. The following applies: in vivo. The essentials: as §6
For data set [14], the system named is Mus musculus. The experiment in a line: Muscle relaxant effect measured by rotarod test at 300 mg/Kg dose in mice. It counts as functional. The essentials:
as §5
(In general: Falling from the rotarod earlier than controls is read as motor impairment.)

Data set [15] concerns Mus musculus. The experiment in a line: Anticonvulsant activity against PTZ induced atacks at 30 mg/kg dose. The format is functional.
Data set [16] deals with T1, GABA-A receptor; anion channel (Bos taurus). Nature of the data set: Percentage inhibition of [3H]Ro-151788 binding to GABA-A central benzodiazepine receptor in bovine brain membrane at 10 uM. It counts as cell membranes. The procedure, abridged: as §3

For orientation: inhibition means the percentage by which the read-out fell short of the control. Lower therefore signals a response near the control. As usually defined, the Ki is a dissociation constant, usually derived from enzyme kinetics or from competition with a known ligand. Read a low Ki as higher affinity. Take `CCOC(=O)c1cnn2c1n[n+]([O-])c1ccc(Cl)cc12`: the No. of crosses in the data set with Mus musculus [1] is recorded as 15.2; in the data set with Mus musculus [8], 19.1. In addition, the Extension with Mus musculus [2] and in the data set on Mus musculus [6] was 0% throughout. Also, the Time in flight with Mus musculus [3] is 106.2%; in the data set on Mus musculus [5], 124.6%. In data set [4], this molecule returned an inhibition of 99.8%. For the same molecule, the Atttacks in the data set with Mus musculus [7] is 28.1%; with Mus musculus [15], 15%. Further, in data set [9], the GR is 1.91. Moreover, the No. of falls with Mus musculus [10] was found to be 0.5; in the data set on Mus musculus [14], 0.33. The Lethality with Mus musculus [11] is listed as 0%; with Mus musculus [13], 22.2%. In addition, the Ki in [12] worked out at 35 nM.
For the molecule `Clc1ccc2nnc3c(-c4cccs4)cnn3c2c1`, the inhibition in [16] was 66%.
Regarding `[O-][n+]1nc2c(-n3cccc3)cnn2c2cc(Cl)ccc21`, in data set [4], the inhibition amounted to 87.5%. The GR in data set [9] is 1.24. The inhibition constant Ki in [12] was 61.5 nM.
`Cc1n[nH]c(-c2cnn3c2n[n+]([O-])c2ccc(Cl)cc23)n1`: in [4], the inhibition turned out to be 15.2%.
As for `CN1C(=O)CN=C(c2ccccc2)c2cc(Cl)ccc21`, the GR in [9] was 1.5.
`C/C(=N\C(=O)c1cnn2c1n[n+]([O-])c1ccc(Cl)cc12)N(C)C` registered an inhibition in data set [4] of 58.5%.
With `[O-][n+]1nc2c(-c3nc[nH]n3)cnn2c2cc(Cl)ccc21`, the inhibition in [4] was 44.4%.
Consider `Nc1cnn2c1n[n+]([O-])c1ccc(Cl)cc12`, for which the inhibition in [4] was determined as 33.9%.
Still for that read-out and setting: the same measure for `CN(C)/C=N/C(=O)c1cnn2c1n[n+]([O-])c1ccc(Cl)cc12`: 48.9%; for `[O-][n+]1nc2c(-c3cnoc3)cnn2c2cc(Cl)ccc21`: 66%.
